Measured values reported in ChEMBL document CHEMBL4680127, “Rational design and Structure-Activity relationship of coumarin derivatives effective on HIV-1 protease and partially on HIV-1 reverse transcriptase” (Eur J Med Chem, 2020).

Tests used:
[1] = test system: Human immunodeficiency virus 1; assay: Antiviral activity against wild type HIV1 assessed as inhibitory effect on virus producing cells at 10 uM by cell based inhibition assay; format: functional
Outline: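 Late-stage single-round assay: compound at 10 μM was added to the medium of virus-producing cells 5 h after transfection and incubated 48 h. Pseudotyped virus from the supernatant then infected SupT1 cells for 48 h. Luciferase in the newly infected cells gave percent inhibition. Quadruplicate.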

[2] = target: Human immunodeficiency virus type 1 protease (Human immunodeficiency virus 1, UniProt Q72874); assay: Inhibition of recombinant HIV1 protease measured assessed as hydrolysis of fluorogenic substrate by FRET assay
Outline: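 Wild-type HIV-1 protease activity was read by FRET. Each assay was run in triplicate. IC50 values are means (±1 standard deviation) from three independent experiments.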

[3] = target: T1, Human immunodeficiency virus type 1 reverse transcriptase (Human immunodeficiency virus 1, UniProt Q72547); assay: Inhibition of HIV-1BH10 reverse transcriptase expressed in Escherichia coli assessed as polymerization by one-step real time RT-PCR assay
[4] = target: T1, Human immunodeficiency virus type 1 reverse transcriptase; assay: Inhibition of HIV-1 NL4-3 reverse transcriptase expressed in Escherichia coli assessed as polymerization by one-step real-time RT-PCR assay
[5] = test system: Human immunodeficiency virus 1; assay: Antiviral activity against wild type HIV1 assessed as inhibitory effect on virus infected cells at 10 uM by cell based inhibition assay; format: functional
Outline: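 Single-round assay of the early stage: SupT1 cells were first infected with pseudotyped HIV-1, then exposed to compound at 10 μM for 48 h. Luciferase activity was measured and expressed as percent inhibition.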

[6] = test system: Human immunodeficiency virus 1; assay: Antiviral activity against wild type HIV1 infected in human SupT1 cells assessed as inhibitory effect at 100 nM by cell based inhibition assay; format: functional; details: Human immunodeficiency virus 1, SUP-T1
Outline: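 1×10^6 SupT1 cells were infected with HIV-1 NL4-3 by spin infection, with 10 µg/mL polybrene and test agent at 100 nM present during infection. Activity is expressed as percent inhibition of viral growth.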

| SMILES | inhibition at 10 µM [1] | IC50 [2] | IC50 [3] | IC50 [4] | inhibition at 10 µM [5] | inhibition at 0.1 µM [6] |
| --- | --- | --- | --- | --- | --- | --- |
| CC(C)CN(C[C@@H](O)[C@H](Cc1ccccc1)NC(=O)O[C@H]1CO[C@H]2OCC[C@H]21)S(=O)(=O)c1ccc(N)cc1 | 30.8% | – | – | – | – | – |
| COc1ccc(S(=O)(=O)N(CC(C)C)C[C@@H](O)[C@H](Cc2ccccc2)NCc2cc(=O)oc3cc(O)ccc23)cc1 | 88.8% | 0.053 µM | – | – | – | – |
| COc1ccc(S(=O)(=O)N(CC(C)C)C[C@@H](O)[C@H](Cc2ccccc2)NC(=O)Oc2c3occc3cc3ccc(=O)oc23)cc1 | – | 0.12 µM | > 1000 µM | – | – | – |
| COc1ccc(S(=O)(=O)N(CC(C)C)C[C@@H](O)[C@H](Cc2ccccc2)NC(=O)c2cc3ccc(OC)cc3oc2=O)cc1 | – | 0.0467 µM | – | 370 µM | 8.28% | – |
| CC(C)CN(C[C@@H](O)[C@H](Cc1ccccc1)NC(=O)c1cc2ccc(O)cc2oc1=O)S(=O)(=O)c1ccc(N)cc1 | – | 0.0277 µM | – | 554 µM | 27% | – |
| CC(C)CN(C[C@@H](O)[C@H](Cc1ccccc1)NC(=O)Oc1c2occc2cc2ccc(=O)oc12)S(=O)(=O)c1ccc([N+](=O)[O-])cc1 | – | 1.53 µM | > 1000 µM | – | – | – |
| COc1ccc(S(=O)(=O)N(CC(C)C)C[C@@H](O)[C@H](Cc2ccccc2)NC(=O)Cc2cc(=O)oc3cc(O)ccc23)cc1 | 82.9% | 0.00162 µM | – | 459 µM | – | 45.5% |
| CC(C)CN(C[C@@H](O)[C@H](Cc1ccccc1)NC(=O)Cc1cc(=O)oc2cc(N(C)C)ccc12)S(=O)(=O)c1ccc([N+](=O)[O-])cc1 | – | 0.276 µM | > 1000 µM | – | 14.7% | – |
| CC(C)CN(C[C@@H](O)[C@H](Cc1ccccc1)NC(=O)c1cc2ccccc2oc1=O)S(=O)(=O)c1ccc(N)cc1 | – | 0.156 µM | – | 75.3 µM | 1.34% | – |
| CC(C)CN(C[C@@H](O)[C@H](Cc1ccccc1)NCc1cc(=O)oc2cc(O)ccc12)S(=O)(=O)c1ccc([N+](=O)[O-])cc1 | 73.2% | 0.14 µM | – | – | – | – |
| CC(C)CN(C[C@@H](O)[C@H](Cc1ccccc1)NC(=O)c1cc2ccccc2oc1=O)S(=O)(=O)c1ccc([N+](=O)[O-])cc1 | – | 0.298 µM | > 1000 µM | – | 27.1% | – |
| COc1ccc2c(CC(=O)N[C@@H](Cc3ccccc3)[C@H](O)CN(CC(C)C)S(=O)(=O)c3ccc([N+](=O)[O-])cc3)cc(=O)oc2c1 | – | 0.0558 µM | – | 373 µM | 43.7% | – |
| CC(C)CN(C[C@@H](O)[C@H](Cc1ccccc1)NC(=O)c1cc2ccc(O)cc2oc1=O)S(=O)(=O)c1ccc([N+](=O)[O-])cc1 | 74% | 0.0621 µM | – | 189 µM | 91% | – |
| COc1ccc(S(=O)(=O)N(CC(C)C)C[C@@H](O)[C@H](Cc2ccccc2)NC(=O)c2cc3ccc(O)cc3oc2=O)cc1 | – | 0.0395 µM | – | 421 µM | 12.3% | – |
| CC(C)CN(C[C@@H](O)[C@H](Cc1ccccc1)NC(=O)Cc1cc(=O)oc2cc(O)ccc12)S(=O)(=O)c1ccc([N+](=O)[O-])cc1 | 73.4% | 0.0111 µM | – | 367 µM | 3.91% | – |
| COc1ccc(S(=O)(=O)N(CC(C)C)C[C@@H](O)[C@H](Cc2ccccc2)NC(=O)c2ccc3oc(=O)ccc3c2)cc1 | 99.5% | 0.00184 µM | – | 597 µM | 1.26% | – |
| CC(C)CN(C[C@@H](O)[C@H](Cc1ccccc1)NC(=O)c1ccc2oc(=O)ccc2c1)S(=O)(=O)c1ccc([N+](=O)[O-])cc1 | 98.5% | 0.0026 µM | > 1000 µM | – | – | – |
| CC(C)CN(C[C@@H](O)[C@H](Cc1ccccc1)NC(=O)Cc1cc(=O)oc2cc(N(C)C)ccc12)S(=O)(=O)c1ccc(N)cc1 | – | 0.0751 µM | – | 572 µM | 18.4% | – |
| COc1ccc(S(=O)(=O)N(CC(C)C)C[C@@H](O)[C@H](Cc2ccccc2)NC(=O)Oc2ccc3c(C)cc(=O)oc3c2)cc1 | – | 0.16 µM | > 1000 µM | – | – | – |
| COc1ccc2cc(C(=O)N[C@@H](Cc3ccccc3)[C@H](O)CN(CC(C)C)S(=O)(=O)c3ccc(N)cc3)c(=O)oc2c1 | – | 0.102 µM | – | 706 µM | 23.2% | – |
| CC(C)CN(C[C@@H](O)[C@H](Cc1ccccc1)NC(=O)c1ccc2oc(=O)ccc2c1)S(=O)(=O)c1ccc(N)cc1 | 98.7% | 0.0004 µM | – | 398 µM | 5.61% | – |
| COc1ccc2c(CC(=O)N[C@@H](Cc3ccccc3)[C@H](O)CN(CC(C)C)S(=O)(=O)c3ccc(N)cc3)cc(=O)oc2c1 | – | 0.0154 µM | – | 411 µM | 7.72% | – |
| CC(C)CN(C[C@@H](O)[C@H](Cc1ccccc1)NC(=O)Cc1cc(=O)oc2cc(O)ccc12)S(=O)(=O)c1ccc(N)cc1 | 17.9% | 0.0379 µM | > 1000 µM | – | – | – |
| COc1ccc(S(=O)(=O)N(CC(C)C)C[C@@H](O)[C@H](Cc2ccccc2)NC(=O)Cc2cc(=O)oc3cc(N(C)C)ccc23)cc1 | – | 0.211 µM | – | 355 µM | 43.8% | – |
| COc1ccc2cc(C(=O)N[C@@H](Cc3ccccc3)[C@H](O)CN(CC(C)C)S(=O)(=O)c3ccc([N+](=O)[O-])cc3)c(=O)oc2c1 | – | 0.221 µM | > 1000 µM | – | 0.45% | – |
| COc1ccc(S(=O)(=O)N(CC(C)C)C[C@@H](O)[C@H](Cc2ccccc2)NC(=O)Cc2cc(=O)oc3cc(OC)ccc23)cc1 | – | 0.0155 µM | – | 242 µM | 17.7% | – |
| Cc1cc(=O)oc2cc(OC(=O)N[C@@H](Cc3ccccc3)[C@H](O)CN(CC(C)C)S(=O)(=O)c3ccc([N+](=O)[O-])cc3)ccc12 | – | 1.02 µM | > 1000 µM | – | – | – |
| COc1ccc(S(=O)(=O)N(CC(C)C)C[C@@H](O)[C@H](Cc2ccccc2)NC(=O)c2cc3ccccc3oc2=O)cc1 | – | 0.0728 µM | – | 474 µM | 44.8% | – |
| O=C1Nc2ccc(Cl)cc2[C@@](C#CC2CC2)(C(F)(F)F)O1 [EFAVIRENZ] | 100% | – | – | – | – | – |
| Cc1ccnc2c1NC(=O)c1cccnc1N2C1CC1 [NEVIRAPINE] | – | – | – | – | – | 77% |
